Measured values published in ChEMBL document CHEMBL1128737, “Inhibition of herpes simplex virus type 1 helicase-primase by (dichloroanilino)purines and -pyrimidines” (J Med Chem, 1995).

What was measured:
[1] = biological target: T1, DNA helicase/primase complex protein (Herpes simplex virus (type 1 / strain 17)) (UniProt P10236); assay: Inhibition against DNA-Dependent ATPase activity of HSV-1 helicase-primase in HSV-1-infected CV-1 cells; assay type: cell-based; design: concentration or dose not given beside the values; details: concentration not given here
T1 sequence (whole entry): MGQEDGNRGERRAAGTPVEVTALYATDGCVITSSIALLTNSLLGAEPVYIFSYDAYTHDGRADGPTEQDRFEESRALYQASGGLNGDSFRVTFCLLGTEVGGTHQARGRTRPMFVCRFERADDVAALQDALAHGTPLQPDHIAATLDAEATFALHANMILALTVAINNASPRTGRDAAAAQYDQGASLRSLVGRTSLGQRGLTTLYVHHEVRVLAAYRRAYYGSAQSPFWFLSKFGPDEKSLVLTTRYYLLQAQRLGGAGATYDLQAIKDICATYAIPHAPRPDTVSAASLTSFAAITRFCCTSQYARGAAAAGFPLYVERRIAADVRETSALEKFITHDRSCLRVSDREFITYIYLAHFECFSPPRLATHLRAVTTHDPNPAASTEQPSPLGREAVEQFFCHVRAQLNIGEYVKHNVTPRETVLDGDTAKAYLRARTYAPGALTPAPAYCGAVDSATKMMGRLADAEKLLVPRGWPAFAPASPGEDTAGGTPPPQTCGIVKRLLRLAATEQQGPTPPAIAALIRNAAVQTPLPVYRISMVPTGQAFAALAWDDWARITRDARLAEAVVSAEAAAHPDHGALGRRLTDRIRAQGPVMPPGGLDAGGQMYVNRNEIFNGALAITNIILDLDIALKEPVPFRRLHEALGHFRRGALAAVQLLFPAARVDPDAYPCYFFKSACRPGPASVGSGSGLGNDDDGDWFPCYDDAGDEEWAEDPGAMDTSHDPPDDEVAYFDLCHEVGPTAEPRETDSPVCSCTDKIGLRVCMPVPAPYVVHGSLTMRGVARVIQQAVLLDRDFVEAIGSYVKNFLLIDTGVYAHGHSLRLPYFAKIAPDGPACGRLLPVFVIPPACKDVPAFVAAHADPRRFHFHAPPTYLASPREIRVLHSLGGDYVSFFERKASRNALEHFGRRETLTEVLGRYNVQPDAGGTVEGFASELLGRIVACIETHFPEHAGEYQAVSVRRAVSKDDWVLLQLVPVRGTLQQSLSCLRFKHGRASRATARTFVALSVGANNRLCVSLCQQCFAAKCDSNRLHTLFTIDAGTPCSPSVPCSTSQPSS
Method in brief: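 Three-subunit helicase-primase purified from HSV1-infected CV-1 cells, 15 units. DNA-dependent NTPase run with 1 mM ATP and 2 μg activated DNA, compounds in 5% DMSO, 20 min at 34 °C. Orthophosphate read with acidic molybdate-malachite green at 650 nm. Done in duplicate, averaged over at least two independent experiments.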

HeLa [2] = assay: Inhibition of [3H]thymidine incorporation into the DNA of uninfected HeLa cells; assay type: functional, cell-based; details: Homo sapiens
Method in brief: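 Uninfected HeLa cells (3 × 10^6/well) in DMEM/10% FCS grown 24 h, then given serial compound dilutions or DMSO in duplicate for a further 24 h at 37 °C. [3H]thymidine (1 μCi/mL) added for 3 h, followed by NaOH lysis, 5% TCA precipitation, filter collection and scintillation counting.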

HeLa [3] = assay: Inhibition of HSV-1 DNA synthesis in virus-infected HeLa cells; assay type: functional, cell-based; details: Homo sapiens
Method in brief: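 HeLa cells (2 × 10^4/well) grown 24 h at 37 °C, infected with HSV1 KOS, adsorbed 90 min. Serial compound dilutions in DMEM/2% FCS added to duplicate wells for 24 h.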

DNA replication helicase = DNA replication helicase (Human herpesvirus 1, UniProt P10189); assay: Inhibition against DNA-Dependent GTPase activity of two-subunit recombinant HSV-1 helicase-primase
Sequence of DNA replication helicase (P10189 whole entry, looked up): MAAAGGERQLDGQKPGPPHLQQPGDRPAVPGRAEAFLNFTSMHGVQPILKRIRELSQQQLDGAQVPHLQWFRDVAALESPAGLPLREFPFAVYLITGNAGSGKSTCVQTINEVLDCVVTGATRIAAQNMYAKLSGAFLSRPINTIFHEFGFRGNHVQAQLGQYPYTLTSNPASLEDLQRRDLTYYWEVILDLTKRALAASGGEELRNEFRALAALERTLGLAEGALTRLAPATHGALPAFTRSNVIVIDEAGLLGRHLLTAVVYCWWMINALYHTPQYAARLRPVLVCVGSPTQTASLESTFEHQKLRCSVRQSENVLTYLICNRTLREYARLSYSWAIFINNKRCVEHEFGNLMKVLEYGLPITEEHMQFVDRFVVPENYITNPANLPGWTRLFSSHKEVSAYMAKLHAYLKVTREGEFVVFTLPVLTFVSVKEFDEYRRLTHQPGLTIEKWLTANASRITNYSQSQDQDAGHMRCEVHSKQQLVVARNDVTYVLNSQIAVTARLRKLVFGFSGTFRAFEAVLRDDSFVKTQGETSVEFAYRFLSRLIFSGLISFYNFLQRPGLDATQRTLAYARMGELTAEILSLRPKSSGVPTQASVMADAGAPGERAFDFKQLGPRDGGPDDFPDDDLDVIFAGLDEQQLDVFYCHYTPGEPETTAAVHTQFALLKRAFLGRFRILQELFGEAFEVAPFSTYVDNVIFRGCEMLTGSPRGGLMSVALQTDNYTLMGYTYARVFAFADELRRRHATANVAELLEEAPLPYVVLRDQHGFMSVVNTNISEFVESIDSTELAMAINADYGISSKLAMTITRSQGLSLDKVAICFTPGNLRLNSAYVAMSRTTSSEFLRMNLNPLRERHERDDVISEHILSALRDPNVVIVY

[4] = biological target: T1, DNA helicase/primase complex protein (Herpes simplex virus (type 1 / strain 17)); assay: (§1) Inhibition against the primase activity of HSV-1 helicase-primase at a concentration 200 micro/mL; details: Human alphaherpesvirus 1
[5] = biological target: T1, DNA helicase/primase complex protein (Herpes simplex virus (type 1 / strain 17)); assay: as §1; assay type: functional; details: Human alphaherpesvirus 1
[6] = biological target: T2, DNA helicase/primase complex protein (Herpes simplex virus (type 1 / strain 17), UniProt P10236); assay: (§2) Inhibition against Primase by coupled primase-DNA polymerase-I assay with the two subunit recombinant HSV-1 helicase primase; assay type: functional, Human alphaherpesvirus 1
T2 sequence (P10236 whole entry): T1 sequence (whole entry)
Method in brief: (§3)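 Two-subunit baculovirus enzyme (1 unit) coupled to 1 unit E. coli Klenow. Buffer: 50 mM Tris·HCl pH 8.7, 3.5 mM MgCl2, 10% glycerol, 100 μg/mL BSA. Inhibitors in DMSO at 0.5% final, screened at 200 μg/mL. Run 60 min at 34 °C; EDTA quench; polymer isolated on G50 and counted. Duplicates.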

[7] = biological target: T2, DNA helicase/primase complex protein; assay: as §2; design: species or system Human alphaherpesvirus 1; method in brief: as §3

SMILES	inhibition [1] [%]	IC50 (HeLa [2]) [µM]	IC50 (HeLa [3]) [µM]	also measured
Oc1[nH]c(Nc2ccc(F)cc2)nc2ncnc1-2	5			
Oc1[nH]c(Nc2ccccc2)nc2ncnc1-2	0			
Nc1nc(Nc2cc(Cl)cc(Cl)c2)nc2c1ncn2COCCO		2.5	12.9	
Oc1[nH]c(Nc2ccc(F)c(F)c2)nc2ncnc1-2	73			
CCc1cccc(Nc2nc(O)c3[nH]cnc3n2)c1	42			
Nc1nc(Nc2cc(Cl)cc(Cl)c2)nc2nc[nH]c12				IC50 (DNA replication helicase): 920 µM
O=c1[nH]c(Nc2cc(Cl)cc(Cl)c2)nc2c1ncn2COC(CO)CO		22.9	91	
O=c1[nH]c(Nc2cc(Cl)cc(Cl)c2)nc2c1ncn2[C@H]1C[C@H](O)[C@@H](CO)O1		32	190	
Oc1[nH]c(Nc2cccc(Cl)c2)nc2ncnc1-2	60			
Oc1cc(Nc2ccc(Cl)c(Cl)c2)nc(O)n1				inhibition [4]: 30%; IC50 (DNA replication helicase): > 2000 µM
Oc1[nH]c(Nc2ccc(Cl)c(Cl)c2)nc2ncnc1-2	98	250	> 200	inhibition [5]: 89%; IC50 [6]: 59 µM; IC50 (DNA replication helicase): 880 µM
Nc1nc(Nc2cc(Cl)cc(Cl)c2)cc(=O)[nH]1				IC50 (DNA replication helicase): 770 µM
Nc1nc(O)cc(Nc2cc(Cl)cc(Cl)c2)n1				inhibition [4]: 34%
O=c1[nH]c(Nc2cc(Cl)cc(Cl)c2)nc2c1ncn2COCCO		23.4	14.4	
Oc1[nH]c(Nc2ccc(Br)cc2)nc2ncnc1-2	40			
Nc1nc2c(ncn2COCCO)c(=O)[nH]1 [ACYCLOVIR]		> 200	1.9	
Nc1nc(Cl)cc(Nc2ccc(Cl)c(Cl)c2)n1		25	62	inhibition [4]: 98%; IC50 [7]: 8.7 µM

SMILES	inhibition [1] [%]	IC50 (HeLa [2]) [µM]	IC50 (HeLa [3]) [µM]	also measured
Nc1nc(O)cc(Nc2ccc(Cl)c(Cl)c2)n1				inhibition [4]: 44%; IC50 (DNA replication helicase): 850 µM
Nc1[nH]c(Nc2cc(Cl)cc(Cl)c2)nc2ncnc1-2		21	69	inhibition [4]: 93%
O=c1[nH]c(Nc2cccc(C(F)(F)F)c2)nc2[nH]cnc12	13			
O=c1[nH]c(Nc2cc(Cl)cc(Cl)c2)nc2nc[nH]c12				IC50 (DNA replication helicase): 910 µM
Oc1[nH]c(Nc2ccc3c(c2)CCC3)nc2ncnc1-2	0			
Cc1ccc(Nc2nc(O)c3[nH]cnc3n2)cc1	0			
Nc1nc(Nc2cc(Cl)cc(Cl)c2)nc2c1ncn2[C@H]1C[C@H](O)[C@@H](CO)O1		0.4	49	
Nc1nc(Cl)cc(Nc2cc(Cl)cc(Cl)c2)n1		23	45	inhibition [4]: 92%
Oc1[nH]c(Nc2ccc(F)c(Cl)c2)nc2ncnc1-2	96			
OC[C@H]1O[C@@H](n2cnc3c(Cl)nc(Nc4cc(Cl)cc(Cl)c4)nc32)C[C@@H]1O		2.7	23	
Nc1nc(Nc2cc(Cl)cc(Cl)c2)nc2c1ncn2COC(CO)CO		5.5	61.6	
OCCOCn1cnc2c(Cl)nc(Nc3cc(Cl)cc(Cl)c3)nc21		7.4	5	
Oc1[nH]c(Nc2cc(Cl)cc(Cl)c2)nc2ncnc1-2	70	> 200	> 200	inhibition [5]: 94%
Oc1cc(Nc2cc(Cl)cc(Cl)c2)nc(O)n1				inhibition [4]: 46%; IC50 (DNA replication helicase): > 2000 µM
Nc1[nH]c(Nc2ccc(Cl)c(Cl)c2)nc2ncnc1-2		15	75	inhibition [4]: 94%; IC50 (DNA replication helicase): 850 µM
Oc1ccc(Nc2nc(O)c3[nH]cnc3n2)cc1	17			
